Our source for the yeast fitness values is the RNAGym collection of RNA variant scans (doi:10.1126/science.aae0568).

This sample holds only a part of the variants without activity.

B1: tRNA (parent)
chain: GUUCCGUUGGCGUAAUGGUAACGCGUCUCCCUCCUAAGGAGAAGACUGCGGGUUCGAGUCCCGUACGGAACG

In the series the parent is B1. Nature of the series: yeast fitness relative to wild type (ratio to wild type); higher = fitter; tRNA-Arg(CCU), competitive growth, 37 C, YPD. The gist of the method: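 For this measurement, the tRNA-Arg(CCU) gene was varied by chemical synthesis at a 3% per-site mutation rate across 69 sites, and each variant was placed at the native genomic locus in Saccharomyces cerevisiae. The pooled strains went through a 24-hour competition in YPD at 37°C in six parallel replicates, with amplicons from start and end populations read by 100-nucleotide paired-end sequencing. Darwinian fitness relative to wild type followed from the change in each genotype's frequency. Genotypes needed ≥ 100 starting reads, and estimates < 0.5 were set to 0.5.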
Regarding GUUCCGUUGGCGAAAUGCUAACGCGACUCCCUCCUAAGGAGAAGACUGCGGGUUCGAGUCCCGUACGGAACG [U13A G18C U26A], the yeast fitness was not above 0.5. Turning to GUUCCGUUGGCGUGAUGGUAACGCGUAUCCCUCCUAAGGAGAAGACUGCGGGUUCGAGUCCCGUACGGAACG [A14G C27A], the yeast fitness turned out to be 0.916.

In the case of GUUCCGUUGCCGUUAUGGUUACGCGUCUCCAUCCUAAGGAGAAGACUGCGGGUUGCAGUCCCGUACGGAACG [G10C A14U A20U C31A C55G G56C], the yeast fitness is not above 0.5. On to GUUCCGAUGGCGUAAUGGUAACGCGUCUCGCUCCUAAGGAGACGACUGCGGGUUCGUAUCCCGUACGGAACG [U7A C30G A43C A57U G58A], for which the yeast fitness is not above 0.5. Under GUUCCGUUGGCGUAAAGGUAACGCGUCUCCCUCCUACGGAGAAGACUGCGGGUUCGAGUACCGCACGGAACG [U16A A37C C60A U64C] stands not above 0.5.

Take GUUCCGGUGGCGUGAUGGUAACGCGUCUCCCUCCGAAGGAGAGGACUGCGGGUUUGAGACCCGUACGGAACG [U7G A14G U35G A43G C55U U59A]: the yeast fitness is not above 0.5. Under GUUCCGUUGGCGUAAUGGUCACGCGUCUCCCUCCUAAGGAGAAGACUGCGGGUUCAAGUCCCGUACGGAUCG [A20C G56A A70U] stands 0.91; under GUUCCGUUGGCGUAAUGGUAACGCGUCUCCCUCCUAAGGAAAAGACUGCGGGUUCGAGUGCCGUGCGAAACG [G41A C60G A65G G68A], not above 0.5. Regarding GUUCCGUUGGCGUAAUGAUAAGGCGUCUCCCUCCUAAGGAGAAGACUGCGGGUUCGAGUCCCGUACGGAACG [G18A C22G], the yeast fitness is 0.856. As for GUUCCGUAGGCGUAAUGGUAACGAGUCACCCUCCUAAGGAGAAGACUGCGGGUUCGAAUCCCGUACGGAACG [U8A C24A U28A G58A], the figure is 0.584; as for GUUCUGUUGGCGUAAUGGUAACGCGUCUCCCUCCUAAGGAGAAGACUGCGGGUUCGACUCCCGUACGGAACG [C5U G58C], 1. With GUUCCGUUGGCGUAAUGGUAGCGCGUCUCCCUCCUAAGGAGAAGACAGCGGGUUCGAGUCCCGUACGGAACG [A21G U47A], the yeast fitness was found to be 0.822. As for GUUCCGUUGGCGUAAUGGUAACGCGCCUCCCUCCUAAGGAGAAGACUGUGGGUUCGAGUCCCGUACGGAACG [U26C C49U], the figure is 0.833; as for GUUCCGUUGGCGUAAUGGUAACGCGUCUCCCUCCUAAGGAGAAGACUGCGGGUUCGAGUCCCUUAAGGUACG [G63U C66A A69U], not above 0.5. Under GUUCCGUUGGCGUAAUGGUAACGCGUCUCCCUCCUACGGAGAAGACUGGGGGUUCGAGUCCCGUACGGAACG [A37C C49G] stands 0.729; under GUUCCGUUGGCGUAAUGGUAAAGCGUCCCCCUCCUAAGGAGAAGACUGCGGGUUCGAGUCCCGUACGGAACG [C22A U28C], 0.852; under GUUCCGUUGGCGUAAUGGUAACGCGUCUCCGUCCUAAGGAGAAGGCUGCGGGUUCGAGUGCCGUACGGAACG [C31G A45G C60G], not above 0.5.

For the variant GUGCCGUUGGCGUAAUGGUAACGCGUCUCCCUCCUAAGGAGAAGACUGCGGGCUCGAGUCCCGUAUGGUACG [U3G U53C C66U A69U], the yeast fitness was 0.548. As to GUUCCGUUGGCGUAAUGGUAACGUGUCUCCCUCCUAAGGAGAAGGGUGCGGGUUGGAGUCCCGUACGGAACG [C24U A45G C46G C55G], the yeast fitness was 0.588. Consider GUUCCGUUGGCGUAAUGGUAGCGCGUCUCCUUCCCAAGGGGAAGACUGCGGGUUCGAGUCCCGUUCGGAACG [A21G C31U U35C A40G A65U], for which the yeast fitness was not above 0.5.

In the case of GUUCCGUUCGCGUAAUGGUAACGCGUGUCGCUCCUAAGGUGAAGACUGUGGGUUCGAGUCCCGUACGGAACG [G9C C27G C30G A40U C49U], the yeast fitness was not above 0.5. As to GUUCUGUUGGUGUCAUGGUAACGCGUCUCCCUCCUAAGGAGAAGACUGCGGGUUCGAGUCACGUACGGAACG [C5U C11U A14C C61A], the yeast fitness is not above 0.5.

Take GUUCCGUUGGCGUAUUGGUAACGCGUCCCCCUCCUAAGGAGAAGACUGCGGGUUGGAGUCCCGUACGGAACG [A15U U28C C55G]: the yeast fitness turned out to be 0.589. For the variant GUUCCGUUGGCGUAAUGGUAACGCGUCUCCCUCCUAAGGAGAACACUGCGGGUUCGAGUCCCGUCCGGAACG [G44C A65C], the yeast fitness was determined as 0.742. Under GUUCCGUUGGCGUACUGGUAACGCGUCUCCCUCCUUAGGAGAAGACUGCGGGUUCGUGUCCCGUACAGAACG [A15C A36U A57U G67A] stands not above 0.5; under GUUCCGUUGGCGUAAUCGUAACGGGUCUCUCUCCUAAGGAGAAGACUGCCGGUUCGAGUCCCGUACGGAACG [G17C C24G C30U G50C], not above 0.5. Under GUUCGGUUGGCGUAAUGGUAACGCGGCUCCCUCCUCAGGAGAAGACUGCGGGUUCGAGUCCCGUAAGGAACG [C5G U26G A36C C66A] stands not above 0.5. As for GUUCCGUUGGCGUAAUGGUAACGCGUCUCCCUCCUAAGGAGUAGACUGCGGGUUCGAGUCCCCUACGGAACG [A42U G63C], the figure is 0.715; as for GUUCAGUUGGCGUCGUGGUAACGCGUCUCCCUCCUAAGGAGAAGACUGAGGGUUCGAGUCCCGUACGGAACG [C5A A14C A15G C49A], 0.572; as for GUUCCGUUGGCGUAAUGGUAACGCGUCUGCCUCCUAAGGAGAAGACUGCGGGUUCGAGUCCCCUACGGAUCG [C29G G63C A70U], not above 0.5. On to GUUCCGUUGGCGUAAUGGUAAUGCGUCUCCCUCCUAAGGAGAAGACUGCGGGUUCGAGUCCCGUGCGGAACG [C22U A65G], for which the yeast fitness was found to be 0.835. Under GUUUCGUUGGCGUAAUGGUAACGCGUCUCCCUCCUAAGAAGAAGACUGCGGGUUCGAGUCCCGUACAGAACG [C4U G39A G67A] stands 0.61; under GUUCCGUUGGCGUAAUGGUAACGCGUCUCCCUCCUAAGGAGAAGACUGCAGGUUCGAGUCCAGUACGAAACG [G50A C62A G68A], not above 0.5. Take GUUGCGUUGGCGUAAUGGUAACGCGUCUCGCCCCUAAGGAGAAGACUGCGGGUUCGAGUCCCGUACGGAACG [C4G C30G U32C]: the yeast fitness was not above 0.5.

GUUCCGUUGGCGUAACGGUAACGCGUCUCCCUCCUAAGGAGAAGACUCUGGGUUCGAGUCCCGUCCGGACCG [U16C G48C C49U A65C A70C]: the yeast fitness is not above 0.5. Under GUUCCGUUGGCGUAAUCGUAACGCGUCUCCCUCCUAAGGAGAAGACUACGGGUUUGAGUCCCGUACGGAACG [G17C G48A C55U] stands not above 0.5; under GUCCCGUUGGCGCAAUGGUAACGCGUCGCCCUCCUAAGGAGAAGACUGCGGGUACGAGUCCAGUACGGAACG [U3C U13C U28G U54A C62A], not above 0.5.
